Like-named read-outs stand apart in the source and are kept apart here.

In data set [1] the test system is HCC78 NSCLC cell line. The experiment in a line: Proliferation of HCC78 NSCLC cell line. Format: cell-based, human. A digest of the protocol: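 HCC-78 cells were obtained from ATCC (STR-authenticated) and passaged under 6 months. Cells were exposed to test compound for 72 hours, and viability was read by CellTiter Glo luminescence.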
Data set [2] concerns ROS1-rearranged NSCLC. The note with it: phase II; cited from earlier work.
Data set [3] deals with ROS1 autophosphorylation and ERK in CD74-ROS1 wild-type transformed Ba/F3 cells. The data set can be described thus: Western blot of ROS1. Format: cell-based, murine. A general note: A western blot detects proteins with antibodies after separation by electrophoresis.
Data set [4] has as its system CUTO-3 cells. The experiment in a line: Proliferation of CUTO-3 tumor cells. Format: cell-based, human.
The test system of data set [5] is NTRK1 autophosphorylation in NIH-3T3 cells transformed with FLAG-tagged CD74-NTRK1. Format: cell-based. The note with it: 6 hours, western blot.
In data set [6] the test system is NTRK1 autophosphorylation in CUTO-3 cells (MPRIP-NTRK1). The data set can be described thus: Western blot of NTRK1 autophosphorylation in CUTO-3 cells. Format: cell-based, human. The note with it: 6 hours, dovitinib at 1000 nM. A digest of the protocol: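 CUTO-3 cells (MPRIP-NTRK1, patient-derived) were treated with inhibitor for 6 hours. They were lysed for 30 min in 0.1% Triton X-100 plus protease inhibitor. Lysates were run on 4–12% Bis-Tris gels and transferred to PVDF. Membranes were blocked in 5% milk, then probed with primary antibody at 1:1,000 and secondary at 1:5,000.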

For data set [7], the system named is F589V CD74-NTRK1. Type of data set: cell-based. The note with it: 293 cells transiently transfected with wild-type and F589V CD74-NTRK1.
The subject of data set [8] is Parental Ba/F3 cells. The data set can be described thus: Proliferation of parental Ba/F3 cells grown in the presence of IL-3. The note with it: read-out: IC50 Parental Ba/F3. Format: cell-based, murine. A digest of the protocol:
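Parental Ba/F3 cells are immortalized murine bone-marrow pro-B cells. They were incubated with test compound for 72 hours, and viability was measured by CellTiter Glo. Final DMSO was under 0.5%.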

For data set [9] the following is noted: observed in clinical trials; cited from earlier work.
Data set [10] relates to ROS1 autophosphorylation and ERK in CD74-ROS1 G2032R transformed Ba/F3 cells. The data set can be described thus: Western blot of ROS1. Format: cell-based, murine.
Data set [11] relates to ROS1 autophosphorylation and ERK in CD74-ROS1 L2026M transformed Ba/F3 cells. The data set can be described thus: Western blot of ROS1. Type of data set: cell-based, murine.
The test system of data set [12] is ROS1-rearranged metastatic lung adenocarcinoma. The experiment in a line: Treatment of one patient with ROS1-rearranged metastatic lung adenocarcinoma.
The subject of data set [13] is medullary thyroid cancer. The note with it: cited from earlier work.
Data set [14] has as its system RET-rearranged NSCLC. The note with it: of 3 patients with RET-rearranged NSCLC; cited from earlier work.
Data set [15] relates to prostate cancer. The note with it: cited from earlier work.
In data set [16] the target is Ba/F3 cells transformed with CD74-ROS1 (wild-type) (Homo sapiens, UniProt P04233+P08922). The data set can be described thus: Proliferation of Ba/F3 cells transformed with CD74-ROS1 wild-type. Type of data set: cell-based, murine. The note with it: peak plasma level obtained through FDA-approved oral dosing.
The mark [17] stands for this setting: Homo sapiens, HCC78, read-out: IC50 inhibition of the HCC78 NSCLC cell line.
[18] abbreviates: read-out: IC50 inhibition of CUTO-3 cells, proliferation.
Where [19] appears, read: Homo sapiens, CUTO-3, read-out: IC50 inhibition of CUTO-3 cells, proliferation.

Chain of Ba/F3 cells transformed with CD74-ROS1 (wild-type) (P08922 1883-2347 limits assumed, one chain of several): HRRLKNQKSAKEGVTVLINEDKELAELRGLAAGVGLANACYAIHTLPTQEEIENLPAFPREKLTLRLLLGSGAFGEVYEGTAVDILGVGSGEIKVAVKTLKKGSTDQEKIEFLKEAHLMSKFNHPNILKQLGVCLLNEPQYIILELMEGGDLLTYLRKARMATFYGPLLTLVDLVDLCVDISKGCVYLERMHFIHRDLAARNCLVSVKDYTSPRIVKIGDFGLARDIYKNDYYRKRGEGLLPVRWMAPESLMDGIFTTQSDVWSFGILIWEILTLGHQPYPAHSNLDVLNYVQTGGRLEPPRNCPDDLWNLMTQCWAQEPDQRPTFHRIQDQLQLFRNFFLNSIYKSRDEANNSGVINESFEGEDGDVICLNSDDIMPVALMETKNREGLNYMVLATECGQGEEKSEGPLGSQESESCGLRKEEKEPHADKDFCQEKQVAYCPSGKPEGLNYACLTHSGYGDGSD

Regarding `Cc1cc(Nc2ncc(Cl)c(Nc3ccccc3S(=O)(=O)C(C)C)n2)c(OC(C)C)cc1C1CCNCC1` [Ceritinib], in [1] (setting [17]), the IC50 is 0.53 µM.
For `C[C@@H](Oc1cc(-c2cnn(C3CCNCC3)c2)cnc1N)c1c(Cl)ccc(F)c1Cl` [Crizotinib, crizotinib], in data set [2], the progression-free survival is given as 19.2 month and the response rate is on record as 72%. Also, in data set [1] (setting [17]), the IC50 was 1.6 µM. For the same compound, the “phosphorylation of ROS1 and ERK” value in data set [3] is “inhibits the phosphorylation of ROS1 and ERK”. In addition, the IC50 in data set [4] (Homo sapiens, CUTO-3, read-out: IC50 inhibition of CUTO-3 cells) was determined as 0.462 µM.
Regarding `Cc1cc(N2CCOCC2)cc2[nH]c(-c3c(NC[C@@H](O)c4cccc(Cl)c4)cc[nH]c3=O)nc12` [BMS-536924], the entries for the “inhibition of NTRK1 autophosphorylation” value in [5] and in [6] were “inhibit NTRK1 autophosphorylation” and “inhibited NTRK1 autophosphorylation”, respectively. Further, the “effect of F589V mutation on inhibition of NTRK1 autophosphorylation” value in data set [7] is reported as “did not affect inhibition of NTRK1 autophosphorylation”. The IC50 came out at 2.75 µM in data set [8] (parental Ba/F3 cells, 72 hours) and 0.034 µM in [4] (setting [18]).
As for `CN1CCN(c2ccc3nc(-c4c(N)c5c(F)cccc5[nH]c4=O)[nH]c3c2)CC1` [dovitinib, Dovitinib], the “inhibition of NTRK1 autophosphorylation” value in [5] is given as “weaker than would be suggested by its IC50 value”; in data set [6], “partial inhibition”. For the same compound, in [9], the “peak plasma level with oral dosing” value is listed as 568 nM. Besides, the IC50 in data set [8] (Mus musculus, BaF3, 72 h) is 4.2 µM; in [4] (setting [19]), 0.17 µM.
Take `C[C@H]1Oc2cc(cnc2N)-c2c(nn(C)c2C#N)CN(C)C(=O)c2ccc(F)cc21` [PF-06463922]: the “phosphorylation of ROS1 and ERK” value in data set [10] was “little effect on signaling”; in [11] it was “inhibited wild-type and L2026M mutant ROS1 autophosphorylation and ERK activation”; in [3], “inhibited wild-type and L2026M mutant ROS1 autophosphorylation and ERK activation”. For the same compound, the IC50 in [1] (read-out: IC50 inhibition of the HCC78 NSCLC cell line, proliferation) was > 10 µM.
Take `CN1CCN(c2ccc(C(=O)Nc3n[nH]c4ccc(Cc5cc(F)cc(F)c5)cc34)c(NC3CCOCC3)c2)CC1` [Entrectinib, entrectinib]: the “phosphorylation of ROS1 and ERK” value in data set [10], in data set [11] and in data set [3] was “only effective at blocking activity of wild-type ROS1 signaling” each time. Further, the IC50 in data set [1] (setting [17]) worked out at 0.45 µM.
`COc1cc2c(Oc3ccc(NC(=O)C4(C(=O)Nc5ccc(F)cc5)CC4)cc3F)ccnc2cc1OCCCN1CCOCC1` [Foretinib, foretinib]: the “phosphorylation of ROS1 and ERK” value in [10] is “a decrease is seen in the phosphorylation of ROS1 and ERK”; in [11], “a decrease is seen in the phosphorylation of ROS1 and ERK”; in data set [3] it was “a decrease is seen in the phosphorylation of ROS1 and ERK”. Further, in data set [1] (setting [17]), the IC50 is 0.46 µM.
In the case of `CCc1cc2c(cc1N1CCC(N3CCOCC3)CC1)C(C)(C)c1[nH]c3cc(C#N)ccc3c1C2=O` [Alectinib], the IC50 in data set [1] (setting [17]) was determined as 0.75 µM.
Take `COc1cc2nccc(Oc3ccc(NC(=O)C4(C(=O)Nc5ccc(F)cc5)CC4)cc3)c2cc1OC` [Cabozantinib, cabozantinib]: the “right lower lobe lesion size on CT” value in [12] (4 weeks after initiation of cabozantinib, from 1.7 cm) came to 1.4 cm. For the same compound, in [12] (single patient, after approximately 3 weeks on treatment), the fatigue result was “grade II”. Also, in [12] (single patient, after approximately 3 weeks on treatment, 140 to 80 mg daily), the palmar-plantar erythrodysesthesia result is recorded as “grade III”. Further, the “phosphorylation of ROS1 and ERK” value in data set [10] is “a decrease is seen in the phosphorylation of ROS1 and ERK”; in [11], “a decrease is seen in the phosphorylation of ROS1 and ERK”; in data set [3] it was “a decrease is seen in the phosphorylation of ROS1 and ERK”. The patients with dose-reductions in data set [13] (medullary thyroid cancer study) is on record as 79%. For the same compound, the progression-free survival in [13] (medullary thyroid cancer, vs. 4 months placebo) was 11.2 months. Moreover, the “patients with doses held” value in data set [13] (medullary thyroid cancer) was 65%. Besides, the “patients with discontinuation due to adverse events” value in [13] (phase III thyroid cancer study) is 16%. In data set [14], the “patients with a partial response” value is listed as 2 patients. For the same compound, the “patients with stable disease” value in [14] is recorded as 1 patient. Besides, in data set [1] (setting [17]), the IC50 is 1.36 µM. Also, the figures for the discontinuation rate in data set [15] (40 mg group) and in data set [15] (100 mg group) were 18% and 25%, respectively. In addition, the “rate of dose reduction” value is listed as 31% in [15] (40 mg group) and 84% in [15] (100 mg group). The “fold by which inhibitory concentrations are below the peak plasma level” value in data set [16] is listed as ~ 50 fold.
In the case of `C[C@]12O[C@H](C[C@]1(O)CO)n1c3ccccc3c3c4c(c5c6ccccc6n2c5c31)CNC4=O` [lestaurtinib, Lestaurtinib], the “inhibition of NTRK1 autophosphorylation” value in data set [5] was “inhibit NTRK1 autophosphorylation”; in data set [6], “inhibited NTRK1 autophosphorylation”. In data set [7], the “effect of F589V mutation on inhibition of NTRK1 autophosphorylation” value is given as “did not affect inhibition of NTRK1 autophosphorylation”. Also, the IC50 amounted to 3.4 µM in data set [8] (Mus musculus, BaF3, 72 h); 0.0035 µM in [4] (setting [19]); 0.003 µM in [4] (setting [18]).
On to `COc1cc(N2CCC(N3CCN(C)CC3)CC2)ccc1Nc1ncc(Cl)c(Nc2ccccc2P(C)(C)=O)n1` [Brigatinib, brigatinib], for which the “phosphorylation of ROS1 and ERK” value in [10] was “less activity seen”; in data set [11] it was “inhibits the phosphorylation of ROS1 and ERK”; in [3], “inhibits the phosphorylation of ROS1 and ERK”. For the same compound, the IC50 in data set [1] (setting [17]) worked out at 2.2 µM.

The values are drawn from article PMC5203969 (Clinical cancer research : an official journal of the …, 2016).
